The source made the active and inactive calls. The calls are words filed in the database; no cut-off is given here.
What was measured:
[1] = target: Dipeptidyl peptidase 4 (Rattus norvegicus) (UniProt P14740); assay: Ex vivo inhibition of DPP4 in Sprague-Dawley rat plasma at 1 mg/kg, po after 6 hrs; assay type: organism-based; parameters: dose 1 mg/kg
Procedure, shortened: (§1)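 Male SD rats, 6–7 weeks old, fasted at least 8 h, given a single oral dose of 1 mg/kg in 0.5% methyl cellulose. Jugular vein blood taken before dosing and serially to 10 h (12 h in the species comparison). Plasma mixed with substrate (50 µL of 60 µM Gly-Pro-AMC). Initial fluorescence rate over 15 min at 37 °C; % inhibition is relative to basal activity.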

[2] = target: Dipeptidyl peptidase 4 (Rattus norvegicus) (UniProt P14740); assay: Ex vivo inhibition of DPP4 in Sprague-Dawley rats plasma at 1 mg/kg, po after 10 hrs; assay type: organism-based; parameters: dose 1 mg/kg; procedure, shortened: as §1
[3] = target: Dipeptidyl peptidase 4 (Rattus norvegicus) (UniProt P14740); assay: Ex vivo inhibition of DPP4 in Sprague-Dawley rats plasma at 1 mg/kg, po after 12 hrs; assay type: organism-based; parameters: dose 1 mg/kg; procedure, shortened: as §1
Canis familiaris = assay: Ex vivo inhibition of DPP4 in Beagle dog at 1 mg/kg, po after 12 hrs; assay type: functional; details: Canis lupus familiaris
Procedure, shortened: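 Male beagle dogs (11–15 kg) and male cynomolgus monkeys (3.5–6 kg), fasted 8 h, given a single oral dose of 1 mg/kg in 0.5% methyl cellulose. Femoral vein blood taken before dosing and at 12 h. Plasma DPP-IV activity measured as the initial rate of Gly-Pro-AMC cleavage (fluorescence, ex 355/em 460 nm, 37 °C); % inhibition is relative to basal activity.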

[4] = Stability in Tris buffer at pH 7.4 after 24 hrs; assay type: physicochemical; details: read-out: Stability
Procedure, shortened: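 Remaining percentage measured after incubation in 100 mM Tris buffer, pH 7.4, at room temperature for 24 h.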

Rattus norvegicus [5] = assay: Suppression of glucose level in Sprague-Dawley rats at 1 mg/kg, po administered 30 mins prior to glucose by glucose tolerance test after 6 hrs; assay type: functional, organism-based; parameters: dose 1 mg/kg
Procedure, shortened: (§2)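 Male SD rats (364–473 g), fasted at least 20 h, given vehicle (0.5% methyl cellulose) or 1 mg/kg orally at −0.5 h. Oral glucose 1 g/kg given at 0, 6 and 12 h. Tail-vein blood collected into heparinized tubes from −0.08 h to 14 h. Plasma glucose measured by glucose oxidase–peroxidase dye method.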

Rattus norvegicus [6] = assay: Suppression of glucose level in Sprague-Dawley rats at 1 mg/kg, po administered 30 mins prior to glucose by glucose tolerance test; assay type: functional, organism-based; parameters: dose 1 mg/kg; procedure, shortened: as §2
Rattus norvegicus [7] = assay: Suppression of glucose level in Sprague-Dawley rats at 1 mg/kg, po administered 30 mins prior to glucose by glucose tolerance test after 12 hrs; assay type: functional, organism-based; parameters: dose 1 mg/kg; procedure, shortened: as §2
Cynomolgus monkey = assay: animal or person; details: Macaca fascicularis, po, 12 h, read-out: Inhibition

Dipeptidyl peptidase 4 (Rattus norvegicus), sequence (P14740 whole entry, looked up): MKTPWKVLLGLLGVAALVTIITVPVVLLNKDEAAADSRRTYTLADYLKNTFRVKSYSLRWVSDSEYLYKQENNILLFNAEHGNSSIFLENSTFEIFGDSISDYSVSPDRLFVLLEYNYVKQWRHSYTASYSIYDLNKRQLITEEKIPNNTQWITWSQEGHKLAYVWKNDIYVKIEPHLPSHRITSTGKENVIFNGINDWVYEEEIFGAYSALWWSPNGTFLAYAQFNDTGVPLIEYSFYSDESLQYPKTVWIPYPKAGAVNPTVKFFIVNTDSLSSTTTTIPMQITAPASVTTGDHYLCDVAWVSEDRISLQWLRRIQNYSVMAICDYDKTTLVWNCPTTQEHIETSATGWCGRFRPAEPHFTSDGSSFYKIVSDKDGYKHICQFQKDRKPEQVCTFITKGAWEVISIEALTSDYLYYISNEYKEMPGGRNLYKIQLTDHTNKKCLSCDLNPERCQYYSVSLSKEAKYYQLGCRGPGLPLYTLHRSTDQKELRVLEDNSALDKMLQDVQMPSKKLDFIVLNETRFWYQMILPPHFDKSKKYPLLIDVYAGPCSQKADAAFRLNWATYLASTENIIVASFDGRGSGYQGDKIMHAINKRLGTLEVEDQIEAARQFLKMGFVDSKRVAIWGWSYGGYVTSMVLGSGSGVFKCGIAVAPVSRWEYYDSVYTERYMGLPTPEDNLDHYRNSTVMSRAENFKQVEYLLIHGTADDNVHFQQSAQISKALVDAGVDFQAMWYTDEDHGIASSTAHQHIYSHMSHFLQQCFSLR

Compound	inhibition [1] [%]	inhibition [2] [%]	further results
N#C[C@@H]1CCCN1C(=O)[C@@H]1C[C@H](C(=O)N2CCCCCC2)CN1	68		
CCC[C@@H]1CN[C@H](C(=O)N2CCC[C@H]2C#N)C1	50		
N#C[C@@H]1CCCN1C(=O)[C@@H]1C[C@H](C(=O)N2CCOCC2)CN1	73	44	
CCN(CC)C(=O)[C@@H]1CN[C@H](C(=O)N2CCC[C@H]2C#N)C1	43		
N#C[C@@H]1CCCN1C(=O)[C@@H]1C[C@H](C(N)=O)CN1	47	20	
CNC(=O)[C@@H]1CN[C@H](C(=O)N2CCC[C@H]2C#N)C1	75	28	
C[C@@H]1N[C@H](C(=O)N2CCC[C@H]2C#N)C[C@@H]1C(=O)N1CCC1	94	88	
C[C@@H]1N[C@H](C(=O)N2CCC[C@H]2C#N)C[C@@H]1C(=O)N(C)C	95	84	inhibition [3]: 81%; remaining at 24 h [4]: 92%; Activity (Rattus norvegicus [5]): Active; Activity (Rattus norvegicus [6]): Active; Activity (Rattus norvegicus [7]): Active; inhibition in vivo at 1 mg/kg (Cynomolgus monkey): 93%; inhibition in vivo at 1 mg/kg (Canis familiaris): 98%
CCNC(=O)[C@@H]1CN[C@H](C(=O)N2CCC[C@H]2C#N)C1	60	19	
N#C[C@@H]1CCCN1C(=O)[C@@H]1C[C@H](CO)CN1	64		
CCN(C)C(=O)[C@H]1C[C@@H](C(=O)N2CCC[C@H]2C#N)N[C@H]1C	92	79	inhibition [3]: 74%; inhibition in vivo at 1 mg/kg (Cynomolgus monkey): 95%; inhibition in vivo at 1 mg/kg (Canis familiaris): 89%
C[C@@H]1N[C@H](C(=O)N2CCC[C@H]2C#N)C[C@@H]1C(=O)N1CCOCC1	94	85	inhibition in vivo at 1 mg/kg (Cynomolgus monkey): 90%; inhibition in vivo at 1 mg/kg (Canis familiaris): 98%
N#C[C@@H]1CCCN1C(=O)[C@@H]1CCCN1	20		
CN(C)C(=O)C[C@@H]1CN[C@H](C(=O)N2CCC[C@H]2C#N)C1	66		
C=CC[C@@H]1CN[C@H](C(=O)N2CCC[C@H]2C#N)C1	38		
CCN(C)C(=O)[C@@H]1CN[C@H](C(=O)N2CCC[C@H]2C#N)C1	71	34	
N#C[C@@H]1CCCN1C(=O)[C@@H]1C[C@H](CC(=O)O)CN1	58		
C[C@@H]1N[C@H](C(=O)N2CCC[C@H]2C#N)C[C@@H]1C(=O)N1CCCCC1	91	81	

Further lines, with some results ahead:

inhibition [1] [%]	inhibition [2] [%]	Compound	further results
86	77	C[C@@H]1N[C@H](C(=O)N2CCC[C@H]2C#N)C[C@@H]1C(=O)N1Cc2ccccc2C1	inhibition [3]: 71%; inhibition in vivo at 1 mg/kg (Canis familiaris): 16%
64		N#C[C@@H]1CCCN1C(=O)[C@@H]1C[C@H](CCO)CN1	
84	50	N#C[C@@H]1CCCN1C(=O)[C@@H]1C[C@H](C(=O)N2CCCCC2)CN1	
92	85	C[C@@H]1N[C@H](C(=O)N2CCC[C@H]2C#N)C[C@@H]1C(=O)N1CCSCC1	
85	40	N#C[C@@H]1CCCN1C(=O)[C@@H]1C[C@H](C(=O)N2CCCC2)CN1	
59	21	CCCNC(=O)[C@@H]1CN[C@H](C(=O)N2CCC[C@H]2C#N)C1	
63		N#C[C@@H]1CCCN1C(=O)[C@@H]1C[C@H](C(=O)N2CCCCCCC2)CN1	
72	19	N#C[C@@H]1CCCN1C(=O)[C@@H]1C[C@H](C(=O)N2CCSCC2)CN1	
58		CN(C)C(=O)CC[C@@H]1CN[C@H](C(=O)N2CCC[C@H]2C#N)C1	
94	88	C[C@@H]1N[C@H](C(=O)N2CCC[C@H]2C#N)C[C@@H]1C(=O)N1CCCC1	inhibition [3]: 82%; inhibition in vivo at 1 mg/kg (Cynomolgus monkey): 95%; inhibition in vivo at 1 mg/kg (Canis familiaris): 95%
77	46	N#C[C@@H]1CCCN1C(=O)[C@@H]1C[C@H](C(=O)N2CCC2)CN1	
76	52	CN(C)C(=O)[C@@H]1CN[C@H](C(=O)N2CCC[C@H]2C#N)C1	inhibition [3]: 24%; remaining at 24 h [4]: 52%; inhibition in vivo at 1 mg/kg (Cynomolgus monkey): 44%; inhibition in vivo at 1 mg/kg (Canis familiaris): 45%

Reference: ChEMBL document CHEMBL1147187, “Design and synthesis of new potent dipeptidyl peptidase IV inhibitors with enhanced ex vivo duration” (Bioorg Med Chem, 2007)
